Measurements from PubChem BioAssay.
Active and inactive are the calls of the source.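 How the source made its calls, unless noted: active means viability at or below 10% of carrier control in both of two separate runs; inconclusive means viability at or below 10% in only one of the two runs; inactive means the rest.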

What was measured:
[1] = reducers of endogenous Her2 protein level, primary screen, SKBR3 breast tumor cells, AlphaScreen, ATP viability (AID 461;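 active means Her2 level under about 52% in both replicate screens, with viability over 70% of control, limit read from the data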;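 on Her2 level: lower value means less Her2 protein in the cells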;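 on viability: percent of carrier control wells set as 100% viability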); conditions: 18-24 h, measured here: SKBR3 viability, ATP luminescence, at 10 µM
[2] = target: Receptor tyrosine-protein kinase erbB-2 (Homo sapiens) (UniProt P04626); experiment: as above; conditions: 18-24 h, at 10 µM, stronger effect = lower value
Sequence of Receptor tyrosine-protein kinase erbB-2 (Homo sapiens) (P04626 whole entry, looked up): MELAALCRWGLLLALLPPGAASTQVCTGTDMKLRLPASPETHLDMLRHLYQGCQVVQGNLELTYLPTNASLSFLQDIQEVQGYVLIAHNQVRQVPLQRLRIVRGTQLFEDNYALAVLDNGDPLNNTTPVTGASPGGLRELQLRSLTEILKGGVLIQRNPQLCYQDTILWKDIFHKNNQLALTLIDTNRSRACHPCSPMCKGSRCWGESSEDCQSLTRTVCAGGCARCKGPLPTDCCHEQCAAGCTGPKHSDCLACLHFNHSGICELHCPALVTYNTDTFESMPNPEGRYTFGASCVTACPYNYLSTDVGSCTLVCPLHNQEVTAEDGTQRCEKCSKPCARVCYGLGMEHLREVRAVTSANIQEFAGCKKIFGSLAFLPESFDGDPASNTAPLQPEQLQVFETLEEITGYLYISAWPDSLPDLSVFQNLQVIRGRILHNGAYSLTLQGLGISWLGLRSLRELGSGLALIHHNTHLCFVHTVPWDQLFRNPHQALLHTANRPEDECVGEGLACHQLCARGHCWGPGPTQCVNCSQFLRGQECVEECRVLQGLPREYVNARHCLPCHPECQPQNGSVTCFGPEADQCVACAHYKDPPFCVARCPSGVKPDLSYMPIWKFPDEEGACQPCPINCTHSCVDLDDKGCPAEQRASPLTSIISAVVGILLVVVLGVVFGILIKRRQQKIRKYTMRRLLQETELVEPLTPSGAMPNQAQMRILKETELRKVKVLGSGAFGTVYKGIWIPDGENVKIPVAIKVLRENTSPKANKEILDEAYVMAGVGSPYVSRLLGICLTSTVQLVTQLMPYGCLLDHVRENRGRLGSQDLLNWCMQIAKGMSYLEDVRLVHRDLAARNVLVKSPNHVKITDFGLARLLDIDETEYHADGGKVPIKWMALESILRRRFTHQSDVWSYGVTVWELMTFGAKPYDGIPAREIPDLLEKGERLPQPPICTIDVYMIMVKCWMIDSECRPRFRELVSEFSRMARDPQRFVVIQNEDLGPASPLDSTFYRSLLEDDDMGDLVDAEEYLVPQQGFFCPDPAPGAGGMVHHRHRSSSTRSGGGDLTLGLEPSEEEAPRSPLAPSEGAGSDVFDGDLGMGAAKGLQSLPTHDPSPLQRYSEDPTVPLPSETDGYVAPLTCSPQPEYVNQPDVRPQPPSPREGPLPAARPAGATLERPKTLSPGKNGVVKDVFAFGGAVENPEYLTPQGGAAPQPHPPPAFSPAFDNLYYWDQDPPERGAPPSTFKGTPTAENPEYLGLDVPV

[3] = SK-BR-3 cell growth inhibitors, pilot screen, 24 h, human (AID 572); conditions: SK-BR-3 viability, CellTiter-Glo luminescence, at 10 µM, stronger effect = lower value;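 further: compound exposure lasted between 18 and 24 h rather than exactly 24 h; 100% = carrier-treated control wells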
[4] = HUVEC growth inhibition – cell-based, human, primary screen (AID 575;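 active means viability at or below 30% in both replicate assays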;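 further: 100% = median of untreated cell wells with 0.1% DMSO on each plate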); conditions: HUVEC proliferation, CellTiter-Glo luminescence, 72 h; at 10 µM; stronger effect = lower value
Outline: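 Test system: primary human umbilical vein endothelial cells. Quantity: 1250 cells/well. Compound: single 10 µM dose, 0.1% DMSO, from 5x medium stock. Timing: 72 h treatment at 37 °C. Detection: ATP-based CellTiter-Glo luminescent read. Benchmarks: vehicle and MePR control wells. Format: 384-well plates coated with collagen.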

[5] = growth inhibitors of H69AR lung tumor, primary screen, human, duplicate replicates (AID 580;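 active means viability at or under a set limit in both replicates, limit being median viability minus 3 SD, cut at about 48% in these data, passing the limit was not always enough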;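 further: 100% = mean luminescence of untreated wells and 0% = no signal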); conditions: H69AR lung tumor cells viability, ATP luminescence, 72 h; at 10 µM; stronger effect = lower value
[6] = reversal of MRP1-mediated doxorubicin resistance, pilot screen, H69AR cells, doxorubicin co-treatment (AID 601;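 active means viability loss from added drug above about 55%, and viability with drug at most 40%, in both replicates, limit read from the data, passing the limit was not always enough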); conditions: CellTiter-Glo, 72 h, at 10 µM; for differential viability (reversal): stronger effect = higher value
[7] = 384-well plate pilot, post-Golgi transport modulator project, inhibition of yeast transport mutant growth (AID 636; in the data active means inhibition above about 31%); conditions: absorbance 615 nm, about 18 h, stronger effect = higher value
[8] = growth suppression of yeast trafficking mutant, preliminary HTS, modulators of trafficking downstream of Golgi apparatus project, 1536-format plate, OD 615 nm (AID 637; in the data active means inhibition above about 30%); conditions: yeast transport mutant growth, absorbance 615 nm, 18 h; stronger effect = higher value
[9] = H69AR cells + 2 uM doxorubicin, measured here: viability with 2 uM doxorubicin, stronger effect = lower value
[10] = H69AR cells, compound alone cytotoxicity

| SMILES | viability [1] [%] | Her2 level [2] | viability [3] | viability [4] | viability [5] | differential viability (reversal) ([6]; H69AR cells + 2 uM doxorubicin) | viability [6, 9] [%] | viability [6, 10] [%] | inhibition [7] | inhibition [8] |
| --- | --- | --- | --- | --- | --- | --- | --- | --- | --- | --- |
| O=C(CSc1nnc2ncccn12)N1CCCCCC1 | 102 | 85% (inactive) | 102% (inactive) | 103% (inactive) | 107% (inactive) | 15.6% (inactive) | 91.3 | 107 | -3.84% (inactive) | -7.3% (inactive) |
| COc1ccc(-c2c(C(F)(F)F)oc3c(CN4CCN(C)CC4)c(O)ccc3c2=O)cc1 | 84.5 | 108% (inactive) | 84.5% (inactive) | 87.9% (inactive) | 102% (inactive) | -1.1% (inactive) | 103 | 102 | -2.67% (inactive) | -6.03% (inactive) |
| CCOc1ccccc1NC(=O)N1CCCC1C(=O)Nc1nnc(CC)s1 (stereo not given) | 94 | 88% (inactive) | 94% (inactive) | 89.7% (inactive) | 109% (inactive) | 20% (inactive) | 88.8 | 109 | -5.95% (inactive) | -0.83% (inactive) |
| COc1ccc(C2C(C(=O)c3sc(C)nc3C)=C(O)C(=O)N2CCN2CCOCC2)cc1 (stereo not given) | 99 | 92.5% (inactive) | 99% (inactive) | 111% (inactive) | 102% (inactive) | 5.41% (inactive) | 96.3 | 102 | 0% (inactive) | -4.19% (inactive) |
| N#CCCn1ccc(NC(=O)c2ccc(Cl)cc2)n1 | 79 | 87.5% (inactive) | 79% (inactive) | 102% (inactive) | 97% (inactive) | 8.88% (inactive) | 88.1 | 97 | -5.27% (inactive) | -0.66% (inactive) |
| O=C(c1ccccc1)N1CCCCC(Sc2nnnn2-c2ccccc2)C1=O (stereo not given) | 89.5 | 104% (inactive) | 89.5% (inactive) | 82.7% (inactive) | 104% (inactive) | 12.6% (inactive) | 91.1 | 104 | -6.13% (inactive) | -0.32% (inactive) |
| O=C(COc1ccccc1)Nc1ccc(-c2nnc(-c3ccco3)o2)cc1 | 128 | 108% (inactive) | 128% (inactive) | 102% (inactive) | 95.5% (inactive) | 8.73% (inactive) | 86.8 | 95.5 | -6.97% (inactive) | -1.15% (inactive) |
| C/C(=N\O)C(C)/[N+]([O-])=C/c1nc(C)c(C)n1O (stereo not given) | 95.5 | 109% (inactive) | 95.5% (inactive) | 97% (inactive) | 92.8% (inactive) | -8.95% (inactive) | 102 | 92.8 | -0.27% (inactive) | 0.48% (inactive) |
| CCCCOc1ccc(-c2nnn(CC(=O)NCc3ccco3)n2)cc1 | 82.5 | 81% (inactive) | 82.5% (inactive) | 57.3% (inactive) | 23.9% (active) | -30.3% (inactive) | 54.3 | 23.9 | -1.18% (inactive) | 4.1% (inactive) |
| O=C(NCc1ccc2c(c1)OCO2)C1CCCN(S(=O)(=O)c2cccnc2)C1 (stereo not given) | 95.5 | 102% (inactive) | 95.5% (inactive) | 101% (inactive) | 92.4% (inactive) | 7.61% (inactive) | 84.8 | 92.4 | 0.38% (inactive) | -6.5% (inactive) |
| CC(C)(C)N(Cc1cc2ccccc2[nH]c1=O)C(=O)C1CCCCC1 | 104 | 118% (inactive) | 104% (inactive) | 69.4% (inactive) | 86.1% (inactive) | 3.29% (inactive) | 82.8 | 86.1 | -3.2% (inactive) | -7.21% (inactive) |
| CCN(CC)c1ccc(/C=N/n2nnnc2N)c(O)c1 | 119 | 80% (inactive) | 119% (inactive) | 57.6% (inactive) | 14.4% (active) | -42.7% (inactive) | 57.2 | 14.4 | 0.52% (inactive) | -1.15% (inactive) |
| C=CCOc1cccc(C2/C(=C(\O)c3ccc(F)cc3)C(=O)C(=O)N2CCN(C)C)c1 (stereo not given) | 96.5 | 97.5% (inactive) | 96.5% (inactive) | 98% (inactive) | 105% (inactive) | 10.4% (inactive) | 94.6 | 105 | -2.11% (inactive) | 0.98% (inactive) |
| CCOC(=O)N1CCN(C(=O)CSc2nnc(Cc3ccccc3)o2)CC1 | 92.5 | 102% (inactive) | 92.5% (inactive) | 76% (inactive) | 103% (inactive) | 25.7% (inactive) | 77.2 | 103 | 0.27% (inactive) | 1.97% (inactive) |
| CC(O)c1c(OCc2ccccc2)ncnc1OCc1ccccc1 (stereo not given) | 83.5 | 82.5% (inactive) | 83.5% (inactive) | 59.5% (inactive) | 93.8% (inactive) | 14.6% (inactive) | 79.3 | 93.8 | -2.73% (inactive) | 1.48% (inactive) |
